Assay outcomes: PubChem, The Scripps Research Institute Molecular Screening Center
STAT3 act – increases IL-6 driven STAT3 reporter signal. U3A cells, IL-6 STAT3-luciferase reporter, luminescence; 100% = signal with IL-6 EC80 alone. AID 871. actives 0.91% (n = 190,000). activation (% of control), % at 5.6 µM;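 active means activation above the screen-wide mean of compound activation plus 3 SD, cut at about 130% in these data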;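 further: 0% = background luminescence of wells with medium and substrate only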
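Material: STAT3-luciferase reporter U3A cells; Probe or stimulus: IL-6 (33 ng/mL); Incubation: compound pre-incubation 1 h before IL-6, then 6 h stimulation at 37 °C; Technique: luminescence from STAT3-driven luciferase reporter; Evaluation: % activation versus median of IL-6-stimulated wells; Controls: IL-6-only high control.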
STAT1 blocker – inhibitors of IFN-gamma induced STAT1 signaling; NIH 3T3 STAT1-luciferase reporter, luminescence; inhibition, % at 5.5 µM; actives 0.35% (n = 200,000); AID 920;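 active means inhibition above a set limit, the mean inhibition across all tested compounds plus 3 SD, cut at about 34% in these data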;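 further: 0% = IFN-gamma with DMSO and 100% = IFN-gamma with 300 µM nifuroxazide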
STAT3 inh-1 – reduces IL-6 driven STAT3 reporter signal | U3A cells, IL-6 STAT3-luciferase reporter, luminescence; host cell line lacks STAT1 | inhibition, % at 5.5 µM | actives 0.89% (n = 190,000);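 active means inhibition above the mean inhibition across all screened compounds plus 3 SD, cut at about 44% in these data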;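 further: 0% = DMSO only wells and 100% = 100 µM nifuroxazide control wells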
HSP90 inh – HSP90 refolding inhibition in rabbit reticulocyte lysate. luciferase refolding luminescence, 3 h. inhibition, % at 5.6 µM. actives 0.91% (n = 290,000);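 active means inhibition above the screen-wide mean plus 3 SD, computed separately per campaign, cut at about 16% in these data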;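 further: 0% = DMSO wells and 100% = 60 µM geldanamycin wells; inhibitors lower the luminescence because luciferase stays unfolded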
STAT3 inh-2 – STAT3 inhibition, confirmation assay | shares compounds with STAT3 inh-1 | U3A cells, IL-6 STAT3 luciferase reporter, luminescence; cell line lacks STAT1 | inhibition, % at 5.7 µM | actives 45% (n = 1,200) | AID 1265;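 active means inhibition above the hit cutoff computed for the primary STAT3 screen, cut at about 44% in these data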;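 further: 0% = IL-6 plus DMSO and 100% = IL-6 plus nifuroxazide control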
NFkB inh 2 – counter-screen for STAT3 inhibitors: NF-kappaB inhibition | HEK293T NF-kB luciferase reporter, TNF-alpha induced | shares compounds with STAT3 inh-1 | actives 36% (n = 1,200) | inhibition, % at 5.7 µM | AID 1308;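 active means inhibition above the mean of solvent-only control wells plus 3 SD, cutoff set per campaign, cut at about 13% in these data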;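 further: 0% = TNF-alpha with DMSO and 100% = TNF-alpha with MG high control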
STAT1 inh STAT3c – counter-screen for STAT3 inhibitors: STAT1 inhibition. shares compounds with STAT3 inh-1. NIH 3T3 STAT1-luciferase reporter, IFN-gamma induced, luminescence. inhibition, % at 5.7 µM. actives 27% (n = 1,200). AID 1317;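 active means inhibition above the mean plus 3 SD of solvent-only control wells, limit set per screening run, cut at about 16% in these data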;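 further: 0% = DMSO with IFN-gamma and 100% = nifuroxazide control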
The depositor's hits bear a star; nt = not tested or not shown. Hits are enriched below; roughly 2% of the tested compounds scored in any of these assays.

SMILES | STAT3 act | STAT1 blocker | STAT3 inh-1 | HSP90 inh | STAT3 inh-2 | NFkB inh 2 | STAT1 inh STAT3c
CCCN1CCC(NCc2cn(C)nc2-c2ccc(Oc3ccccc3)cc2)CC1 | nt | nt | nt | 5 | nt | nt | nt
Cc1ccnc(NC(=O)c2ccc3c(c2)OCO3)c1 | 51 | 24 | 59* | 13 | 22 | -14 | -29
COc1cccc(C(=O)Cn2c(=N)n(C)c3ccccc32)c1 | 66 | 16 | 46* | 4 | -37 | -34 | -110
Cc1ccc(/C(O)=C2/C(=O)C(=O)N(Cc3cccnc3)C2c2ccccn2)cc1 (configuration not stated) | 103 | 0 | -1 | 1 | nt | nt | nt
O=C(c1ccc(Cl)cc1)N1CCCCC(Sc2nnc(-c3ccc4c(c3)OCO4)o2)C1=O (configuration not stated) | 21 | 14 | 98* | 31* | 85* | 70* | 40*
Cc1cc(NC(=O)Cc2ccccc2)c2ccccc2n1 | 40 | 32 | 72* | 2 | 69* | 22* | 25*
C(=N\Nc1nncc2ccccc12)/c1ccccc1 | nt | nt | nt | 2 | nt | nt | nt
O=C1C(=C(O)c2ccccc2)C(=O)c2ccccc21 | 113 | 5 | -12 | 2 | nt | nt | nt
CC1CCC2(CC1)NC(=O)N(CC(=O)NCc1ccc3c(c1)OCO3)C2=O (configuration not stated) | nt | nt | nt | 2 | nt | nt | nt
CCOC(=O)c1ccc(NC(=O)c2cccc(S(=O)(=O)N3CCOCC3)c2)cc1 | 56 | 9 | 58* | 5 | 37 | 3 | -4
Cc1nc(NC2=NCN(CCc3ccccc3)CN2)nc2c(C)cccc12 | 158* | -2 | -67 | 1 | nt | nt | nt
CC(CCCC(C)(C)O)NC(=O)c1cc(COc2ccc3ncccc3c2)on1 (configuration not stated) | 50 | 30 | 63* | 4 | 63* | 21* | 24*
COc1cc(/C=N/Nc2ccc(C(F)(F)F)cn2)cc(OC)c1O | 63 | 0 | 48* | 0 | 27 | 0 | -3
Cc1ccc(C(=O)/C=C/Nc2ccc3c(c2)OCO3)cc1 | 54 | -28 | 56* | 2 | 2 | -27 | -142
CCCCOc1ccc(Br)cc1CSC(=N)N | 51 | 26 | 58* | 3 | 71* | 25* | 21*
CCOC(=O)C1CCCN(S(=O)(=O)c2ccc(S(=O)(=O)N(CC)CC)cc2)C1 (configuration not stated) | 35 | 31 | 78* | 0 | 83* | 34* | 27*
Cn1nc(CC(=O)Nc2ccc3c(c2)OCCO3)c2ccccc2c1=O | 34 | 26 | 83* | 5 | 78* | 34* | 28*
Cc1cc(N2C(=O)c3ccc(C(=O)Nc4ccc(CC(=O)O)cc4)cc3C2=O)no1 | nt | nt | nt | 3 | nt | nt | nt
Cc1cc(C(=O)Nc2cc(C(F)(F)F)ccc2N2CCOCC2)no1 | nt | nt | nt | -4 | nt | nt | nt
O=C1OCCC1Sc1nnc(-c2ccccc2)o1 (configuration not stated) | 101 | 4 | 4 | 1 | nt | nt | nt
Cc1ccc(/C=C2/Sc3ccccc3N(CC(=O)NCC3CCCO3)C2=O)cc1 (configuration not stated) | nt | nt | nt | -3 | nt | nt | nt
O=C(c1cccn2c(=O)c3ccccc3nc12)N1CCN(c2ccccn2)CC1 | 59 | -5 | 51* | 5 | 3 | -6 | 0
O=C(CNS(=O)(=O)c1ccccc1)N1CCc2ccccc2C1 | nt | nt | nt | 0 | nt | nt | nt
CC(=O)Nc1ccc2oc(-c3ccccc3Br)nc2c1 | 65 | -24 | 48* | 7 | 12 | -38 | -127
COc1ccccc1NC(=O)c1cc2ccccc2o1 | 165* | -58 | -73 | -7 | nt | nt | nt
SMILES | STAT3 act | STAT1 blocker | STAT3 inh-1 | HSP90 inh | STAT3 inh-2 | NFkB inh 2 | STAT1 inh STAT3c
C/C(O)=C(/C=Nc1ccccc1)C(=O)Nc1ccccc1 | 112 | 3 | -12 | 4 | nt | nt | nt
Cc1ccc2nc(Nc3ccc(Cl)cc3)c3nncn3c2c1 | nt | nt | nt | 2 | nt | nt | nt
COc1cc(CNS(=O)(=O)c2ccc3c(c2)CC(C)N3C(C)=O)cc(OC)c1OC (configuration not stated) | nt | nt | nt | 1 | nt | nt | nt
Cc1cc(=O)oc2c(C)c3occc3cc12 | nt | nt | nt | -1 | nt | nt | nt
O=C(NCC(=O)N1CCCC1)c1ccc(Br)cc1 | nt | nt | nt | -2 | nt | nt | nt
Cc1ccc2nc(-c3ccc(NC(=O)COC(=O)c4ccco4)cc3)sc2c1 | 56 | -45 | 50* | -3 | 28 | -20 | -64
Cc1nn(C)c(Cl)c1NC(=O)OCc1ccc(Cl)cc1Cl | 64 | 21 | 51* | 0 | 36 | 8 | 5
N/C(=N\OC(=O)c1cc([N+](=O)[O-])ccc1Cl)c1ccccn1 | nt | nt | nt | 0 | nt | nt | nt
COc1ccc(/C=C2/SC(=S)N(CCC(=O)O)C2=O)cc1 | 52 | 17 | 57* | 8 | 57* | 32* | 12
Cc1nc2sccn2c1-c1csc(NCc2ccccc2)n1 | 44 | 11 | 66* | 1 | 51* | 9 | 12
Cc1cccc2cc(-c3ccccc3)c(-c3ccccc3)c[n+]12 | 64 | 26 | 46* | -4 | 19 | -10 | 1
O=C(Nc1cccnc1)c1ccc(CN2CCc3ccccc3C2)cc1 | 64 | 1 | 47* | 2 | 37 | 9 | 4
O=C(COc1ccc(Br)cc1Br)NC1CCCC1 | 61 | -47 | 49* | -2 | 53* | -2 | -43
COc1ccc(N2CCN(S(=O)(=O)c3c(C)[nH]c(C)c3C(=O)N3CCCC3)CC2)cc1 | nt | nt | nt | 2 | nt | nt | nt
C#CCNC(=O)c1cccn1-c1ncc(C(F)(F)F)cc1Cl | 96 | 2 | 8 | 4 | nt | nt | nt
CCN(CC)C(=O)Cn1cc(SCC(=O)NC2CCCC2)c2ccccc21 | 92 | -2 | 16 | 5 | nt | nt | nt
O=C(Nc1nc2c(s1)CCCC2)c1ccc(Br)o1 | 62 | -72 | 46* | 16* | 12 | -30 | -122
CCN(Cc1ccccc1)C(=O)c1nn(-c2ccc(OC)cc2)c(=O)c2c1c1ccccc1n2C | 105 | 0 | -4 | -4 | nt | nt | nt
CC(=O)c1c(C)[nH]c(C(=O)CSc2nc3ccccc3n2C)c1C | 62 | 13 | 50* | -1 | 42 | -1 | 8
Cc1cc(/C=N/NC(=O)c2cccc(N(C)C)c2)c(C)n1-c1cc(C(=O)O)cc(C(=O)O)c1 | 105 | -16 | 4 | 5 | nt | nt | nt
Cc1ccn2cc(-c3ccc4c(c3)NC(=O)CO4)nc2c1 | 66 | -18 | 46* | 13 | 19 | -25 | -76
O=C1CC(c2ccccc2)Sc2nc3ccccc3n21 (configuration not stated) | 80 | -33 | 30 | 1 | nt | nt | nt
COc1ccc(NC(=O)CN2CCN(c3c(C)cccc3C)CC2)cc1 | nt | nt | nt | 2 | nt | nt | nt
